Several values for one entry are separate records, joined by “and”; a condition that tells them apart may be missing. Identical values can stand only once.
Target: Hypoxia-inducible factor 1-alpha (Homo sapiens) (UniProt Q16665)
Assay: HIF reporter inhibition across pancreatic and renal lines – cell-based, luminescence, MIAPaCa-2, 786-0, panel, SAR follow-up (AID 652011)
Conditions: MIAPaCa-2/PANC HIF reporter, luciferase luminescence, desferoxamine, overnight, HIF1a, run 1; at 99 µM (top of the series)
In short: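 Also added: desferoxamine added before compound. Dosing: compounds from 10 mM and 0.3125 mM stocks, 1% DMSO final. Timing: overnight seeding and compound exposure, 37 °C, 5% CO2, 10-min detection. Detection: luciferase luminescence with One-Glo reagent.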

Sequence of Hypoxia-inducible factor 1-alpha (Homo sapiens) (Q16665 whole entry, looked up): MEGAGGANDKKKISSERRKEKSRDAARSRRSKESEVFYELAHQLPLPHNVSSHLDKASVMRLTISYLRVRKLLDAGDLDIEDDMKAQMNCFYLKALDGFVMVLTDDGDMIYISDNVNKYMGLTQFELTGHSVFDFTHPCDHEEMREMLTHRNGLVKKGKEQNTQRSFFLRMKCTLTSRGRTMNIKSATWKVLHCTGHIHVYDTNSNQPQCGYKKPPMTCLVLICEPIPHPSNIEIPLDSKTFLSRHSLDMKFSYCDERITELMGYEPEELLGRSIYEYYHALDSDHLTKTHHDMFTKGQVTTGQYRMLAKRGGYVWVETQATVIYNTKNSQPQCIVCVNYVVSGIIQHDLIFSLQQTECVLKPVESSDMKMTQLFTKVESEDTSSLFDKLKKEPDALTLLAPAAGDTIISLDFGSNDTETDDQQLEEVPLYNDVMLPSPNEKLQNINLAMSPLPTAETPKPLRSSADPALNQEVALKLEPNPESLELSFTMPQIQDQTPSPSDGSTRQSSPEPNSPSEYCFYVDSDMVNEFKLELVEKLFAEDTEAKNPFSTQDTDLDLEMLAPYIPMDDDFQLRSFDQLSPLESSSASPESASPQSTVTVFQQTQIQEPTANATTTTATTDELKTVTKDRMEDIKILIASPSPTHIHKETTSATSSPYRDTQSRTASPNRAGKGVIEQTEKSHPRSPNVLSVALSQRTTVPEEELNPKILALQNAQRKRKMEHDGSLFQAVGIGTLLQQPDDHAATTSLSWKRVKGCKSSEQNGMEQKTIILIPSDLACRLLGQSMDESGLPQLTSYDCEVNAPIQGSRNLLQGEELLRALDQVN

How did the inhibition turn out when `CCNC(=O)CCc1nc(-c2cccc(C)c2)no1` was run?
Its inhibition is -31.4%.

Which inhibition does the source give for `CNC(=O)CCc1nc(-c2ccccc2)no1` here?
Its inhibition is -13.3% and 12%.

For `CCNC(=O)CCc1nc(-c2ccc(C(C)C)cc2)no1`, which inhibition is on record?
Its inhibition is -33%.

`C=CCNC(=O)CCc1nc(-c2ccc(C(C)(C)C)cc2)no1` was tested. Which inhibition did it give?
The inhibition was -8.77%.

How did the inhibition turn out when `CCc1ccc(-c2noc(CCC(=O)NC(C)CC)n2)cc1` (stereo not given) was run?
Its inhibition is -51.7%.

With `CC(C)(C)c1ccc(-c2noc(CCC(=O)NCc3ccco3)n2)cc1` as the compound, how does the inhibition read?
The inhibition was 86.8% and 85.5%.

With `CCNC(=O)CCc1nc(-c2ccc(CC)cc2)no1` as the compound, how does the inhibition read?
Its inhibition is -35.2%.

How did the inhibition turn out when `CCNC(=O)CCc1nc(-c2ccccc2C)no1` was run?
The inhibition was -25.2%.

Which inhibition does the source give for `CCNC(=O)CCc1nc(-c2ccccc2)no1` here?
The inhibition was -39.4%.

With `COc1ccccc1NC(=O)CCc1nc(-c2ccc(C(C)(C)C)cc2)no1` as the compound, how does the inhibition read?
The inhibition was 67.6%.

Source: PubChem BioAssay AID652011 (Sanford-Burnham Center for Chemical Genomics, 2013)
